From ChEMBL document CHEMBL4428069, “Parallel inhibition of amino acid efflux and growth of erythrocytic Plasmodium falciparum by mefloquine and non-piperidine analogs: Implication for the mechanism of antimalarial action” (Bioorg Med Chem Lett, 2016) come the findings set out here.

In experiment [1] the test system is Plasmodium falciparum. Put plainly: Antimalarial activity against chloroquine/mefloquine-sensitive Plasmodium falciparum 3D7 infected-erythrocytes assessed as parasite growth inhibition after 48 to 54 hrs by SYBR green 1-based replication method. It counts as functional, organism-based. In short, it runs like this: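 Chloroquine- and mefloquine-sensitive 3D7 strain; growth inhibition measured with a SYBR Green I-based replication assay. IC50 reported as mean and standard deviation of three independent experiments.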

The subject of experiment [2] is Plasmodium falciparum. In words: Antimalarial activity against trophozoite stage of Plasmodium falciparum 3D7 infected-erythrocytes assessed as reduction in Leu efflux after 4 hrs by UPLC method. Particulars: 3D7, 4 h. The experiment is classed as functional, organism-based. In short, it runs like this:
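Trophozoite-stage 3D7-infected erythrocytes at 2% hematocrit and 10% parasitemia, cultured in medium lacking Leu and Val with D-norvaline as internal standard. Full concentration–response up to 1000 nM with a 4 h endpoint. Leu in the recovered conditioned medium quantified by UPLC (AccQ-Tag). Mean and standard deviation of three independent experiments.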

Experiment [3] concerns Plasmodium falciparum. In words: Antimalarial activity against chloroquine-resistant, mefloquine-sensitive Plasmodium falciparum W2 assessed as parasite growth inhibition by [3H]hypoxanthine incorporation assay.
For experiment [4], the system named is Plasmodium falciparum. Put plainly: Antimalarial activity against trophozoite stage of Plasmodium falciparum 3D7 infected-erythrocytes assessed as reduction in Leu efflux at 160 nM after 120 mins by UPLC method. It counts as functional, organism-based. In short, it runs like this:
(§1)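 Time course on 3D7-infected erythrocytes in medium lacking Leu and Val, with D-norvaline as internal standard. Exposure to 160 nM or DMSO, with conditioned medium sampled from 0 to 240 min. Leu in the medium measured by UPLC (AccQ-Tag), with a hyperbolic fit of the treated data. Points are the average of two technical replicates.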

The test system of experiment [5] is Plasmodium falciparum. In words: Antimalarial activity against trophozoite stage of Plasmodium falciparum 3D7 infected-erythrocytes assessed as inhibition of Leu efflux at 160 nM after 60 mins by UPLC method. It counts as functional. Particulars: 3D7, 4 h, in the assay text read “after 4 hrs” for “after 60 mins”. The procedure, abridged: as §1
Experiment [6] has as its system Plasmodium falciparum. Put plainly: Antimalarial activity against mefloquine-sensitive Plasmodium falciparum 3D7 infected-erythrocytes assessed as parasite growth inhibition after 48 hrs by sandwich ELISA. It counts as functional. Particulars: 3D7, 48 h. On the technique in general: ELISA stands for enzyme-linked immunosorbent assay.

The source made the active and inactive calls. The rule behind the calls is not given here.

Broadly, the IC50 is the point on the concentration scale where inhibition reaches its midpoint. Broadly, the IC90 is the concentration at which the effect reaches the 90% level. Consider `OC(CNCCc1ccccc1)c1cc(C(F)(F)F)nc2c(C(F)(F)F)cccc12` (stereo not given), for which the results for the IC50 in the experiment with Plasmodium falciparum [1] and with Plasmodium falciparum [2] were 8.5 nM and 13 nM, respectively. The IC90 in the experiment on Plasmodium falciparum [3] was 11 nM.
In the case of `CC1(C)N=C(N)N=C(N)N1OCCCOc1cc(Cl)c(Cl)cc1Cl`, the IC50 with Plasmodium falciparum [2] was above 1000 nM.
Regarding `CCCCN(CCCN)CC(O)c1cc(C(F)(F)F)nc2c(C(F)(F)F)cccc12` (stereo not given), the IC50 in the experiment with Plasmodium falciparum [1] was found to be 49 nM; in the experiment with Plasmodium falciparum [2], 180 nM.
On to `OC(CNC1CCCCC1)c1cc(C(F)(F)F)nc2c(C(F)(F)F)cccc12` (stereo not given), for which the IC50 in the experiment with Plasmodium falciparum [1] was 3.8 nM; in the experiment with Plasmodium falciparum [2], 9.7 nM. The concentration for an effect of 90% (IC90) in the experiment with Plasmodium falciparum [3] amounted to 6 nM.
Regarding `C#CCCN(CCCN)CC(O)c1cc(C(F)(F)F)nc2c(C(F)(F)F)cccc12` (stereo not given), the IC50 in the experiment with Plasmodium falciparum [1] amounted to 140 nM; in the experiment with Plasmodium falciparum [2], 360 nM.
Turning to `CCCN(CCC)CC(O)c1cc(C(F)(F)F)nc2c(C(F)(F)F)cccc12` (stereo not given), the IC50 in the experiment with Plasmodium falciparum [1] came out at 4.7 nM; with Plasmodium falciparum [2] it was 9.3 nM.
Take `C#CCCNCC(O)c1cc(C(F)(F)F)nc2c(C(F)(F)F)cccc12` (stereo not given): the IC50 amounted to 34 nM with Plasmodium falciparum [1] and 51 nM in the experiment with Plasmodium falciparum [2].
`OC(CNCCC1CCCC1)c1cc(C(F)(F)F)nc2c(C(F)(F)F)cccc12` (stereo not given): the IC50 was 120 nM with Plasmodium falciparum [1] and 210 nM with Plasmodium falciparum [2].
With `O=C1C(O)=C([C@H]2CC[C@H](c3ccc(Cl)cc3)CC2)C(=O)c2ccccc21` [ATOVAQUONE], the figures for the IC50 with Plasmodium falciparum [1] and in the experiment on Plasmodium falciparum [2] were 0.6 nM and above 1000 nM, respectively.
Consider `CCOCC(O)c1cc(C(F)(F)F)nc2c(C(F)(F)F)cccc12` (stereo not given), for which the IC50 in the experiment with Plasmodium falciparum [1] and in the experiment with Plasmodium falciparum [2] was 22000 nM each time.
For `OC(CNC12CC3CC(CC(C3)C1)C2)c1cc(C(F)(F)F)nc2c(C(F)(F)F)cccc12` (stereo not given), the IC50 with Plasmodium falciparum [1] turned out to be 5.9 nM; with Plasmodium falciparum [2] it was 15 nM.
Turning to `C#CCNCC(O)c1cc(C(F)(F)F)nc2c(C(F)(F)F)cccc12` (stereo not given), the IC50 in the experiment with Plasmodium falciparum [1] is 110 nM; in the experiment on Plasmodium falciparum [2], 140 nM. In addition, the IC90 with Plasmodium falciparum [3] is 1400 nM.
In general, inhibition refers to the drop in the measured response relative to a control, in per cent. For `O[C@@H](c1cc(C(F)(F)F)nc2c(C(F)(F)F)cccc12)[C@H]1CCCCN1` [(S,R)-MEFLOQUINE], the result in the experiment with Plasmodium falciparum [4] was Active. The figures for the IC50 in the experiment on Plasmodium falciparum [1] and with Plasmodium falciparum [2] were 9.1 nM and 22 nM, respectively. Also, in the experiment on Plasmodium falciparum [5], the inhibition at 0.16 µM turned out to be 70%. Also, the IC90 in the experiment with Plasmodium falciparum [6] amounted to 146 nM; in the experiment with Plasmodium falciparum [3] it was 16 nM.
On to `NCCCNCC(O)c1cc(C(F)(F)F)nc2c(C(F)(F)F)cccc12` (stereo not given), for which the results for the IC50 in the experiment with Plasmodium falciparum [1] and in the experiment with Plasmodium falciparum [2] were 1600 nM and 5000 nM, respectively.
For the molecule `CN(C)CCNCC(O)c1cc(C(F)(F)F)nc2c(C(F)(F)F)cccc12` (stereo not given), the results for the IC50 with Plasmodium falciparum [1] and with Plasmodium falciparum [2] were 240 nM and 320 nM, respectively. The IC90 with Plasmodium falciparum [3] was found to be 1300 nM.
With `CC(C)N(CC(O)c1cc(C(F)(F)F)nc2c(C(F)(F)F)cccc12)C(C)C` (stereo not given), the IC50 in the experiment with Plasmodium falciparum [1] was 350 nM; in the experiment on Plasmodium falciparum [2], 590 nM. Further, the IC90 in the experiment on Plasmodium falciparum [3] is 12 nM.
With `OC(CNc1ccccc1)c1cc(C(F)(F)F)nc2c(C(F)(F)F)cccc12` (stereo not given), the IC50 in the experiment on Plasmodium falciparum [1] came to 2000 nM; in the experiment with Plasmodium falciparum [2], 2600 nM. Besides, the IC90 in the experiment on Plasmodium falciparum [3] was determined as 1200 nM.
In the case of `OCCNCC(O)c1cc(C(F)(F)F)nc2c(C(F)(F)F)cccc12` (stereo not given), the IC50 with Plasmodium falciparum [1] worked out at 340 nM; in the experiment with Plasmodium falciparum [2], 500 nM. Moreover, the IC90 with Plasmodium falciparum [3] worked out at 710 nM.
For `CC(C)NCC(O)c1cc(C(F)(F)F)nc2c(C(F)(F)F)cccc12` (stereo not given) the same measures were 7.4 nM, 14 nM and 13 nM.
For the molecule `CCCNCC(O)c1cc(C(F)(F)F)nc2c(C(F)(F)F)cccc12` (stereo not given), the IC50 is 4.2 nM with Plasmodium falciparum [1] and 10 nM with Plasmodium falciparum [2]. For the same molecule, the IC90 with Plasmodium falciparum [3] came to 1 nM.
For `CCCCNCC(O)c1cc(C(F)(F)F)nc2c(C(F)(F)F)cccc12` (stereo not given) the same measures were 4.9 nM, 9 nM and 5 nM.
